Legend:
[1] = M4112 levels in plasma, liver and tumor of mice bearing MC38 tumors; format: in vivo; details: MC38 tumor-bearing mice
Procedure, shortened: (§1)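 Female adult C57BL/6 mice were inoculated subcutaneously with 0.5×10^6 IDO1-expressing MC38 colon carcinoma cells. At average tumor volumes of about 200–250 mm3 they received a single oral dose of the test compound (30, 75 or 200 mg/kg) or vehicle. Plasma, liver and tumor were sampled at 1, 2, 4, 8 and 24 h. Drug, kynurenine and tryptophan were measured by LC-MS/MS, and the kynurenine:tryptophan ratio was derived. Data are mean±SEM.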

tumor IDO1 = tumor IDO1 (Mus musculus, UniProt P28776); format: in vivo; details: MC38 tumor-bearing mice; 30, 75 or 200 mg/kg
tumor IDO1, sequence (P28776 whole entry): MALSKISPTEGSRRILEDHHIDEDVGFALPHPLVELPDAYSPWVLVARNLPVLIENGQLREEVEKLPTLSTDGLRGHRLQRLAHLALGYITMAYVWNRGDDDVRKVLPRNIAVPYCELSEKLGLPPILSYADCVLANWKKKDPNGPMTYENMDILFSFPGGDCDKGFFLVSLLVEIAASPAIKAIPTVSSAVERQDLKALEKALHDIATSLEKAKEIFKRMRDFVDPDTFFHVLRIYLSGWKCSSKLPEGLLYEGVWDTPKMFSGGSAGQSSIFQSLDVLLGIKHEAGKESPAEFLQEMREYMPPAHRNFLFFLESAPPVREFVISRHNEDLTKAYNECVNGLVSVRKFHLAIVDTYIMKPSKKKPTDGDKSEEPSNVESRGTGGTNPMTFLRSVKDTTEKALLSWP
Procedure, shortened: as §1

[2] = test system: kynurenine and tryptophan in the plasma; experiment: phase I trial: plasma kynurenine and tryptophan; format: in vivo, human
Procedure, shortened: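 In this open-label dose-escalation study, patients received the test compound orally twice daily (100–800 mg, three per cohort, 28-day cycles). Plasma was collected on cycle 1 day 1 and day 15 (predose and 1, 2, 4 and 6 h postdose), day 8 (predose), and cycle 2 day 1 (predose and 2 h). Kynurenine and tryptophan were quantified by LC-MS/MS, ratios were calculated, and values were normalized to baseline.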

advanced solid tumors = experiment: phase I trial: preliminary antitumor activity; format: in vivo, human
Procedure, shortened: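 Patients with advanced solid tumors received twice-daily oral doses in 28-day cycles. CT or MRI was done at baseline and within 7 days before day 1 of cycles 3, 5 and 7, then every three cycles. The investigator assessed objective response, best overall response, disease control and progression-free survival per RECIST 1.1. Binary endpoints used exact Clopper-Pearson 95% CI and PFS used Kaplan-Meier.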

## NS(=O)(=O)[C@H]1CC[C@](F)(CC[C@H]2c3ccccc3-c3cncn32)CC1 [M4112]
[1]
  exposure to M4112 in the liver compared with both the plasma and the tumor: approximately 10 fold
[1]; single oral dose
  concentration of M4112 in the tumor by 24 hours post-treatment: decreased to baseline levels
[1]; single oral dose 30, 75 or 200 mg/kg, post-treatment
  time at which the concentration of M4112 in the tumor peaked: 1 to 2 h
Tumor IDO1
  kynurenine:tryptophan ratio in the liver and plasma: dose-dependent reduction
[2]; cycle 1 day 1, after 6 hours
  plasma kynurenine:tryptophan ratio: decrease
[2]; day 1 of cycle 1, up to 6 hours after the first dose, all dose levels
  decrease in plasma kynurenine levels: 12%–35
[2]; day 1 of cycle 1, 200 mg two times per day and above
  plasma tryptophan levels: increased
[2]; day 15 of cycle 1
  plasma kynurenine levels: returned to at least baseline levels
Advanced solid tumors; 9 of 15 patients
  best overall response stable disease, patients: 60.0%
Advanced solid tumors; 15 patients
  median progression-free survival: 3.7 months
  objective responses: no objective responses
